According to ChEMBL document CHEMBL3414488, “When structure-affinity relationships meet structure-kinetics relationships: 3-((Inden-1-yl)amino)-1-isopropyl-cyclopentane-1-carboxamides as CCR2 antagonists” (Eur J Med Chem, 2015):
pKd, pKi: −log10 of the molar value. Calls of active or inactive are those of the source. The rule behind the calls is not given here.

Tests used:
[1] = target: T1, C-C chemokine receptor type 2 (Homo sapiens, UniProt P41597); assay: Displacement of [3H]INCB3344 from human CCR2 receptor expressed in human U2OS cell membrane assessed as kinetic rate index at Ki by dual-point competition association assay relative to control; type: cell membranes
In short: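 U2OS–CCR2 membranes (10 μg) incubated with 1.8 nM [3H]INCB3344 at 25 °C for 50 min (t1) or 240 min (t2). Unlabeled ligand was present at 1-fold its Ki from 125I-CCL2 displacement. KRI = specific binding at t1 divided by specific binding at t2.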
Target sequence in this assay (P41597 whole entry, looked up): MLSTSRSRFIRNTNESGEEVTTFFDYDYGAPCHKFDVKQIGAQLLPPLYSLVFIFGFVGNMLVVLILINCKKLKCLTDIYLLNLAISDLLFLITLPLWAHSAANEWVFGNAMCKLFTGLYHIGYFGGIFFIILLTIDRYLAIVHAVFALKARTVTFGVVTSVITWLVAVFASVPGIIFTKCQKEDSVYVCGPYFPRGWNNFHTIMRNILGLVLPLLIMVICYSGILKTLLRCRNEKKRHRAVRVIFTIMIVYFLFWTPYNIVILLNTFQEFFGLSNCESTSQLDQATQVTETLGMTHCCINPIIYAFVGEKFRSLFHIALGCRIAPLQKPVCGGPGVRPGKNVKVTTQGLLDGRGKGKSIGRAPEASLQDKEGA

[2] = Residence time of the compound
[3] = target: T1, C-C chemokine receptor type 2; assay: Displacement of 0.1 nM [125I]CCL2 from human CCR2 expressing human U2OS cell membrane by scintillation spectrometry; type: cell membranes
In short: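 U2OS–CCR2 membranes (15 μg) incubated 150 min at 37 °C with 0.1 nM 125I-CCL2 with or without competitor. Ki derived from IC50 by Cheng–Prusoff. Mean ± S.E.M. of at least 3 experiments in duplicate.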
Target sequence in this assay (P41597 whole entry): as the sequence (P41597 whole entry, looked up) above

[4] = target: T1, C-C chemokine receptor type 2; assay: Antagonist activity at human CCR2 expressing human U2OS cells assessed as inhibition of CCL2-induced G protein activation at 10 uM by [35S]GTPgammaS binding/scintillation spectrometry assay; type: functional, cell-based
In short: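 Membranes (10 μg) in 50 mM Tris-HCl pH 7.4, 5 mM MgCl2, 100 mM NaCl, 1 mM EDTA, 0.05% BSA, 10 μM GDP, 10 μg saponin; 30 min preincubation with 10 μM antagonist at 25 °C, then 10 nM CCL2 for 30 min, then 0.3 nM [35S]GTPγS for 90 min. Stopped with ice-cold buffer, GF/B filtration, scintillation counting.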
Target sequence in this assay (P41597 whole entry, looked up): as above

[5] = target: T1, C-C chemokine receptor type 2; assay: Displacement of 0.1 nM [125I]CCL2 from human CCR2 expressing human U2OS cell membrane by scintillation spectrometry
Target sequence in this assay (P41597 whole entry, looked up): as above

Row | Ratio [1] | Residence time [2] [min] | pKi [3] | inhibition [4] | pKd [3] | inhibition [5] [%] | Structure (SMILES)
1 | 1.3 | 103 | 8.36 | – | – | – | CC(C)[C@]1(C(=O)N2CCc3ccc(C(F)(F)F)cc3C2)CC[C@@H](NC2CCc3cc(I)ccc32)C1 (stereo not given in full)
2 | 1.3 | 213 | 8.64 | – | – | – | CC(C)[C@]1(C(=O)N2CCc3ccc(C(F)(F)F)cc3C2)CC[C@@H](NC2CCc3cc(Br)ccc32)C1 (stereo not given in full)
3 | – | – | 6.86 | – | – | – | CC(C)[C@]1(C(=O)N2CCc3ccc(C(F)(F)F)cc3C2)CC[C@@H](N[C@@H]2C[C@H](C)c3cc(Br)ccc32)C1
4 | 1.3 | 179 | 7.08 | – | – | – | CCC1CC(N[C@@H]2CC[C@@](C(=O)N3CCc4ccc(C(F)(F)F)cc4C3)(C(C)C)C2)c2cc(OC)c(Br)cc21 (stereo not given in full)
5 | 0.6 | – | 7.82 | – | – | – | CC(C)[C@]1(C(=O)N2CCc3ccc(C(F)(F)F)cc3C2)CC[C@@H](NC2CCc3c(C#N)cccc32)C1 (stereo not given in full)
6 | 0.8 | – | 7.92 | – | – | – | COc1cc(-c2ccc3c(c2)CCC3N[C@@H]2CC[C@@](C(=O)N3CCc4ccc(C(F)(F)F)cc4C3)(C(C)C)C2)c(F)cn1 (stereo not given in full)
7 | 0.6 | – | 7.64 | – | – | – | Cc1ccc2c(c1)C(N[C@@H]1CC[C@@](C(=O)N3CCc4ccc(C(F)(F)F)cc4C3)(C(C)C)C1)CC2 (stereo not given in full)
8 | 1 | 21 | 8.66 | – | – | – | CC(C)[C@]1(C(=O)N2CCc3ccc(C(F)(F)F)cc3C2)CC[C@@H](NC2CCc3ccccc32)C1 (stereo not given in full)
9 | 1.2 | 208 | 8.34 | Active | – | – | CC(C)[C@]1(C(=O)N2CCc3ccc(C(F)(F)F)cc3C2)CC[C@@H](N[C@H]2C[C@H](C)c3cc(Br)ccc32)C1
10 | 0.7 | – | 7.68 | – | – | – | CC(C)[C@]1(C(=O)N2CCc3ccc(C(F)(F)F)cc3C2)CC[C@@H](NC2CCc3c(O)cccc32)C1 (stereo not given in full)
11 | 0.5 | 8.3 | 7.82 | – | – | – | CC(C)[C@]1(C(=O)N2CCN(c3cc(C(F)(F)F)ccn3)CC2)CC[C@@H](NC2CCc3ccccc32)C1 (stereo not given in full)
12 | 0.6 | – | 7.64 | – | – | – | COc1cc(-c2ccc3c(c2)CCC3N[C@@H]2CC[C@@](C(=O)N3CCc4ccc(C(F)(F)F)cc4C3)(C(C)C)C2)ccn1 (stereo not given in full)
13 | 0.7 | – | 7.51 | – | – | – | Cc1cccc2c1CCC2N[C@@H]1CC[C@@](C(=O)N2CCc3ccc(C(F)(F)F)cc3C2)(C(C)C)C1 (stereo not given in full)
14 | 0.9 | 55 | 8.31 | – | – | – | CC(C)[C@]1(C(=O)N2CCc3ccc(C(F)(F)F)cc3C2)CC[C@@H](NC2CCc3cc(F)ccc32)C1 (stereo not given in full)
15 | 1.4 | 588 | 8.77 | Active | – | – | CC(C)[C@]1(C(=O)N2CCc3ccc(C(F)(F)F)cc3C2)CC[C@@H](N[C@H]2C[C@@H](C)c3cc(Br)ccc32)C1
16 | 1.7 | 714 | 8.62 | Active | – | – | CC(C)[C@]1(C(=O)N2CCc3ccc(C(F)(F)F)cc3C2)CC[C@@H](N[C@@H]2CCc3cc(Br)ccc32)C1
17 | – | 92 | 9.26 | – | 9.32 | – | CO[C@@H]1COCC[C@@H]1N[C@@H]1CC[C@@](C(=O)N2CCc3ncc(C(F)(F)F)cc3C2)(C(C)C)C1 [MK-0812]
18 | – | – | – | – | – | 24 | Cc1cccc(-c2ccc3c(c2)CCC3N[C@@H]2CC[C@@](C(=O)N3CCc4ccc(C(F)(F)F)cc4C3)(C(C)C)C2)c1 (stereo not given in full)
19 | 1.3 | 323 | 8.35 | – | – | – | COc1cc2c(cc1Br)CCC2N[C@@H]1CC[C@@](C(=O)N2CCc3ccc(C(F)(F)F)cc3C2)(C(C)C)C1 (stereo not given in full)
20 | 1.5 | 238 | 7.89 | – | – | – | COc1cc2c(cc1Br)C(C)CC2N[C@@H]1CC[C@@](C(=O)N2CCc3ccc(C(F)(F)F)cc3C2)(C(C)C)C1 (stereo not given in full)
21 | 0.7 | – | 7.26 | – | – | – | CC(C)[C@]1(C(=O)N2CCc3ccc(C(F)(F)F)cc3C2)CC[C@@H](NC2CCc3cc(-c4cccc(C#N)c4)ccc32)C1 (stereo not given in full)

Row | Ratio [1] | Residence time [2] [min] | pKi [3] | inhibition [4] | pKd [3] | inhibition [5] [%] | Structure (SMILES)
22 | 1.3 | 345 | 8.70 | – | – | – | CC1CC(N[C@@H]2CC[C@@](C(=O)N3CCc4ccc(C(F)(F)F)cc4C3)(C(C)C)C2)c2ccc(Br)cc21 (stereo not given in full)
23 | 1.2 | 100 | 8.80 | – | – | – | CC(C)[C@]1(C(=O)N2CCc3ccc(C(F)(F)F)cc3C2)CC[C@@H](NC2CCc3cc(Cl)ccc32)C1 (stereo not given in full)
24 | 0.5 | – | 8.00 | – | – | – | CCOc1cncc(-c2ccc3c(c2)CCC3N[C@@H]2CC[C@@](C(=O)N3CCc4ccc(C(F)(F)F)cc4C3)(C(C)C)C2)c1 (stereo not given in full)
25 | 0.6 | – | 8.10 | – | – | – | CC(C)[C@]1(C(=O)N2CCc3ccc(C(F)(F)F)cc3C2)CC[C@@H](NC2CCc3ccc(Cl)cc32)C1 (stereo not given in full)
26 | 0.8 | 15 | 7.62 | Active | – | – | CC(C)[C@]1(C(=O)N2CCc3ccc(C(F)(F)F)cc3C2)CC[C@@H](N[C@H]2CCc3cc(Br)ccc32)C1
27 | 0.6 | – | 7.89 | – | – | – | CC(C)[C@]1(C(=O)N2CCc3ccc(C(F)(F)F)cc3C2)CC[C@@H](NC2CCc3ccc(C#N)cc32)C1 (stereo not given in full)
28 | 0.7 | – | 8.00 | – | – | – | CC(C)[C@]1(C(=O)N2CCc3ccc(C(F)(F)F)cc3C2)CC[C@@H](NC2CCc3cc(-c4cccnc4)ccc32)C1 (stereo not given in full)
29 | 0.7 | – | 8.34 | – | – | – | CC(C)[C@]1(C(=O)N2CCc3ccc(C(F)(F)F)cc3C2)CC[C@@H](NC2CCc3c(N)cccc32)C1 (stereo not given in full)
30 | 0.9 | – | 7.12 | – | – | – | COc1ccc(-c2ccc3c(c2)CCC3N[C@@H]2CC[C@@](C(=O)N3CCc4ccc(C(F)(F)F)cc4C3)(C(C)C)C2)cc1 (stereo not given in full)
31 | 0.7 | – | 8.47 | – | – | – | CC1CC(N[C@@H]2CC[C@@](C(=O)N3CCc4ccc(C(F)(F)F)cc4C3)(C(C)C)C2)c2ccccc21 (stereo not given in full)
32 | 0.8 | – | 7.31 | – | – | – | COc1ccc(OC)c2c1CCC2N[C@@H]1CC[C@@](C(=O)N2CCc3ccc(C(F)(F)F)cc3C2)(C(C)C)C1 (stereo not given in full)
33 | – | – | – | – | – | 28 | CC(C)[C@]1(C(=O)N2CCc3ccc(C(F)(F)F)cc3C2)CC[C@@H](NC2CCc3cc(-c4ccccc4)ccc32)C1 (stereo not given in full)
34 | – | – | – | – | – | 2 | COc1ccccc1-c1ccc2c(c1)CCC2N[C@@H]1CC[C@@](C(=O)N2CCc3ccc(C(F)(F)F)cc3C2)(C(C)C)C1 (stereo not given in full)
35 | 0.9 | – | 7.96 | – | – | – | CC(C)[C@]1(C(=O)N2CCc3ccc(C(F)(F)F)cc3C2)CC[C@@H](NC2CCc3cc(-c4ccc(C#N)cc4)ccc32)C1 (stereo not given in full)
36 | 1.4 | 667 | 7.89 | Active | – | – | CC(C)[C@]1(C(=O)N2CCc3ccc(C(F)(F)F)cc3C2)CC[C@@H](NC2CCc3cc(C(F)(F)F)ccc32)C1 (stereo not given in full)
37 | – | – | – | – | – | 46 | Cc1ccccc1-c1ccc2c(c1)CCC2N[C@@H]1CC[C@@](C(=O)N2CCc3ccc(C(F)(F)F)cc3C2)(C(C)C)C1 (stereo not given in full)
38 | 1 | 63 | 8.92 | – | – | – | COc1cc2c(cc1OC)C(N[C@@H]1CC[C@@](C(=O)N3CCc4ccc(C(F)(F)F)cc4C3)(C(C)C)C1)CC2 (stereo not given in full)
39 | – | – | 6.70 | – | – | – | CC(C)[C@]1(C(=O)N2CCc3ccc(C(F)(F)F)cc3C2)CC[C@@H](N[C@@H]2C[C@@H](C)c3cc(Br)ccc32)C1
40 | 0.8 | – | 7.39 | – | – | – | COc1cncc(-c2ccc3c(c2)CCC3N[C@@H]2CC[C@@](C(=O)N3CCc4ccc(C(F)(F)F)cc4C3)(C(C)C)C2)c1 (stereo not given in full)
41 | 0.8 | – | 7.41 | – | – | – | COc1cccc(-c2ccc3c(c2)CCC3N[C@@H]2CC[C@@](C(=O)N3CCc4ccc(C(F)(F)F)cc4C3)(C(C)C)C2)c1 (stereo not given in full)
42 | 0.8 | 9.1 | – | – | – | – | CC(C)[C@]1(C(=O)NCc2cc(C(F)(F)F)cc(C(F)(F)F)c2)CC[C@@H](NC2CCc3ccccc32)C1 (stereo not given in full)
